Compound activity (PubChem BioAssay)
MsrA inh: inhibits bovine methionine sulfoxide reductase A; purified bovine MsrA, absorbance read-out; inhibition, % at 15.5 µM; 360,000 compounds, 0.75% hits; in the data active = inhibition above about 4.5%;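 note: 0% = vehicle wells with enzyme and 100% = reference inhibitor wells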
aDG glyco up: alpha-DG glycosylation activation. Pro5-aDG cells, alpha-DG glycosylation AlphaScreen (IIH6); 0% Pro5, 100% B10-LARGE cell signal. activation, % at 10 µM. 360,000 compounds, 0.22% hits. AID 624168;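 active = activation of at least 8% versus controls, or a plate z-score of at least 8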;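 note: Pro5 are CHO cells carrying HIG-tagged alpha-DG that lacks glycosylation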
N-glyco inh: blocks N-linked glycosylation in D54 reporter cells; reporter increase, % at 12.5 µM; D54 ERlucT glycosylation luciferase reporter, 24 h; percent of 100 nM tunicamycin response; 360,000 compounds, 0.23% hits; AID 588692;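 active = mean luciferase reporter signal, scaled so untreated is 0 and the glycosylation-blocking control 100, at or above a set limit in every replicate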;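 note: luciferase carries N-glycosylation sites so blocking glycosylation raises the light; 0% = median of neutral control wells and 100% = median of 100 nM tunicamycin wells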
MsrA act: activators of bovine methionine sulfoxide reductase A. purified bovine MsrA, absorbance read-out. activation, % at 10.6 µM. 360,000 compounds, 0.3% hits; in the data active = activation above about 7.5%;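 note: 0% = vehicle and 100% = reference activator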
UCH37 inh: inhibitors of human deubiquitinating enzyme UCH37; purified proteasome/UCH37, Ub-AMC cleavage fluorescence; inhibition, % (test concentration not listed); 330,000 compounds, 0.33% hits;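 active = mean inhibition over replicate wells above about 20%, limit read from the data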;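 note: 0% = compound-free wells with enzyme and 100% = wells lacking proteasome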
Target sequence (Q9Y5K5 whole entry, looked up): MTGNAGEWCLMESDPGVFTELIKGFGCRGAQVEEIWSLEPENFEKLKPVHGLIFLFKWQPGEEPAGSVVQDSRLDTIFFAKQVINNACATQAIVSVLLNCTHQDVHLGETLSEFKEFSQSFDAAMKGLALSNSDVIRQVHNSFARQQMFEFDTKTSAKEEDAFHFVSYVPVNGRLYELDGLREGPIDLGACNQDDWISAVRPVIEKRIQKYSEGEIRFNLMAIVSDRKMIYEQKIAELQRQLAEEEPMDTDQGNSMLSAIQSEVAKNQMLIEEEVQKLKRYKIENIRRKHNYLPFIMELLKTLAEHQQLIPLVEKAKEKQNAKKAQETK
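Material: Human UCH37 enzyme supplied as purified proteasome complex | Schedule: 30 min compound-proteasome preincubation then 25 min substrate reaction, room temperature | Detection: AMC fluorescence from Ub-AMC cleavage, excitation 355 nm, emission 460 nm | Benchmarks: Wells without proteasome as full block, compound-free enzyme plus substrate as uninhibited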
Vif inh: inhibitors of HIV Vif; HEK293T cells, Vif self-association by quenched fluorescence, imaging, 24 h; inhibition, % at 7.49 µM; 340,000 compounds, 0.35% hits; in the data active = inhibition above about 50%, passing the limit was not always enough
* = called active by the depositor; . = no result shown. Hits are enriched below; roughly 1.9% of the tested compounds scored in any of these assays.

SMILES	MsrA inh	aDG glyco up	N-glyco inh	MsrA act	UCH37 inh	Vif inh
Cc1ccccc1C(=O)Oc1cccc(Nc2ncnc3ccccc23)c1	1	6.3*	-1	-2	-45	.
O=C(Cn1c(=O)oc2cc(S(=O)(=O)N3CCCCC3)ccc21)N1CCc2ccccc21	0	0	1	-1	5	53*
COC(=O)c1ccc(SC2CCCCC2)c([N+](=O)[O-])c1	0	0	-4	-3	0	125*
O=C(O)CCC(=NNC(=O)CNC(=O)Cc1ccc(Cl)cc1)c1ccccc1	.	.	.	.	0	.
O=C(CC1SC(=Nc2ccccc2)N(CCCCO)C1=O)NCc1ccccc1 (stereo unspecified)	0	0	-7	-2	26*	-3
O=C1C(=O)N(CCCN2CCOCC2)C(c2ccc(F)cc2)/C1=C(/O)c1ccccc1 (stereo unspecified)	1	0	4	-1	23*	8
COc1ccc(N/C=C(\C=C\C#N)S(=O)(=O)c2ccccc2)cc1	2	0	4	-4	-93	87*
CC1CC1C(=O)OCC(=O)NC(=O)c1ccc(C(C)(C)C)cc1 (stereo unspecified)	3	0	1	-7	0	4
COc1cccc(C=Nn2cnnc2)c1OCc1ccccc1	.	.	.	.	-4	.
CCN(CCCNC(=O)C1CCC(=O)N1Cc1ccc(F)cc1)c1cccc(C)c1 (stereo unspecified)	0	0	-1	11*	-3	15
N#CC[C@H](Cc1ccccc1)N1CC[C@@H](NC(=O)OCc2ccccc2)CCC1=O	0	0	-3	-3	23*	-1
Nc1c(C(=O)Nc2nc3ccccc3s2)sc2nc(-c3cccs3)ccc12	.	0	13	-12	8	154*
CCN(CC)CCOC(=O)/C=C/c1ccccc1	1	0	-1	-2	4	1
CCOC(=O)N1CCN(C(=O)c2ccc3c(=O)n4c(nc3c2)CCCCC4)CC1	0	.	.	.	29*	.
COc1cc(/C=N/NC(=O)c2cccc(NC(=O)c3ccccc3)c2)ccc1O	4.6*	0	1	-3	.	-4
Cc1ccc(C=NNC(=O)Cc2ccc(O)cc2)s1	.	.	.	.	4	.
COc1ccc(F)cc1C1=CC(=O)C[C@H](c2ccc3c(c2)OCO3)C1	0	0	30*	-4	3	-1
Cc1ccc(C(=O)OCn2ncc(Cl)c(Cl)c2=O)cc1	0	0	-24	-11	5	50*
COc1ccc(C(=O)NN=Cc2coc3ccc(Cl)cc3c2=O)cc1	.	.	.	.	-8	.
Cc1ccc(Cn2c(=N)c(S(=O)(=O)c3ccc(Br)cc3)cc3c(=O)n4ccccc4nc32)cc1	.	2	-2	0	2	53*
CC(O)C(NS(=O)(=O)c1ccc(Cl)cc1)C(=O)OCC(=O)c1ccc2c(c1)NC(=O)CO2 (stereo unspecified)	0	0	1	-3	2	-1
Cc1ccc(C(=O)c2c(C)oc3c2C(=O)C(=O)c2ccccc2-3)cc1	.	-1	-20	7	42*	.
CCCCCCCCCCCCCCCCn1cc[n+](C)c1	-2	0	-17	-4	76*	0
COc1cccc(N=Nc2c(=O)[nH]n3c(=O)c4c([nH]c23)CCC4)c1	0	0	3	-3	20*	1
N#C/C(=C\c1ccc(O)c(Br)c1)C(=O)NCc1ccccc1	-1	0	3	-3	6	-7
SMILES	MsrA inh	aDG glyco up	N-glyco inh	MsrA act	UCH37 inh	Vif inh
Cc1cccc(C(=O)ON=C2CCCc3ccccc32)c1	.	.	.	.	3	.
CCc1ccc(C(C(=O)NCc2ccc(OC)cc2)N(CCOC)C(=O)Cc2cccs2)cc1 (stereo unspecified)	-1	0	-3	-5	2	-4
CC(=NNC(=O)Cn1nc2ccccc2n1)c1ccc(F)cc1	.	.	.	.	-2	.
CC(C)CN(C(=O)COC(=O)CSc1ccccc1)c1c(N)n(Cc2ccccc2)c(=O)[nH]c1=O	-1	0	1	-1	3	50*
Cn1c(O)c(/C=N/Nc2ccccc2)c(=O)n(C)c1=O	1	1	4	-9	4	21
Cc1ccc(NC(=O)c2ccc(NCc3ccco3)c([N+](=O)[O-])c2)cc1Cl	0	0	-5	-3	5	82*
COc1ccc(NC(=O)c2sc3nc(-c4cccnc4)ccc3c2N)cc1	-1	0	1	-2	.	92*
COCCCNc1nc2ccccc2nc1NS(=O)(=O)c1ccc(OC)cc1	3	0	-1	0	-119	-6
COc1ccc(NN=C(N=Nc2nc(C)cc(=O)[nH]2)c2ccccc2)cc1	.	.	.	.	1	.
Nc1ccc(C(=O)c2ccccc2C(=O)O)cc1Cl	0	0	1	-3	7	55*
Cc1ccc(C(=O)N=c2sccn2C)cc1C	2	2	-7	4	1	1
Cc1ccc(-n2cccc2/C=C2/C(=N)N3C(=NC2=O)SN=C3S(C)(=O)=O)cc1Cl	1	0	1	-6	10	-1
O=C(Cc1cccc([N+](=O)[O-])c1)Nc1ccc(C(=O)N2CCOCC2)cc1	0	0	-1	-1	29*	-4
O=C1C(Cl)=C(NCCc2ccccc2)C(=O)N1CCc1ccccc1	-1	0	-3	-1	-50	-5
COc1ccc(Cl)cc1C(=O)Nc1cccnc1	1	0	3	-5	0	53*
O=C(NN=Cc1cc([N+](=O)[O-])ccc1O)C1CC1	.	.	.	.	12	.
N#C/C(=C\c1cccnc1)c1nc2ccccc2[nH]1	0	0	42*	-3	-29	-10
COc1ccc(C(=O)COC(=O)c2ccc(OC)c(OC)c2)cc1OC	2	0	0	-8	2	1
CN(C)c1ccc(C(=O)C(=O)c2ccccc2)cc1	4.6*	0	-1	-5	10	-12
COc1ccc(/C=C/C(=O)NC(=S)NCCc2ccc(OC)c(OC)c2)cc1	1	0	-3	-3	-3	70*
O=[N+]([O-])c1ccc(N=Nc2ncc[nH]2)cc1	2	0	-1	-7	12	17
C=CCN1C(=O)/C(=C2/Sc3ccccc3N2CCCS(=O)(=O)O)SC1=S	1	0	1	-13	9	1
CCCCOC(=O)C[N+](C)(C)CCOC1CC2CCC1(C)C2(C)C (stereo unspecified)	-2	0	3	1	2	-4
CCOC(=O)c1ccc(-c2ccc(C=NNC(=O)Cc3nnc(N)s3)o2)cc1	.	.	.	.	-55	.
Cc1ccc(/C=C/C(=O)O)cc1S(=O)(=O)N1CCc2ccccc21	1	0	1	-2	1	58*
COc1ccc(C(=O)c2ccc(Cl)c([N+](=O)[O-])c2)cc1	1	0	1	-9	5	69*
